Hits are enriched below; roughly 2.2% of the tested compounds scored in any of these assays.
Rtt109 HAT inh: inhibitors of Candida albicans Rtt109/Vps75 histone acetyltransferase; purified Rtt109/Vps75, ThioGlo CoA-SH fluorescence, 4 h; inhibition, % at 34.9 µM; 330,000 tested, 0.16% active;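 active = inhibition of at least 50% in every replicate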
Target sequence (Q5AAJ8 whole entry, looked up): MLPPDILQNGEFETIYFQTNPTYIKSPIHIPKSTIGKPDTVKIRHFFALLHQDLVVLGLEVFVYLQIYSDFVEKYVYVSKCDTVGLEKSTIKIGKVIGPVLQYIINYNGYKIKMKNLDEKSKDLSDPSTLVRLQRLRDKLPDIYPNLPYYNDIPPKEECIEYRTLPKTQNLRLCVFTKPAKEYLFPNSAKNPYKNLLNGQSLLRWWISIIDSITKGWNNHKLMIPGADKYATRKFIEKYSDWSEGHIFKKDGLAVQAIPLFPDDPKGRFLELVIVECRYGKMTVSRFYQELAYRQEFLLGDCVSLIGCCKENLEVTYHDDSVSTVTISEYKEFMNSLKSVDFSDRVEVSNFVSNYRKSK
CDK5 inh: inhibitors of human CDK5/p35 kinase; Q00535+Q15078; 330,000 tested, 0.01% active; Recombinant CDK5/p35, ADP-Glo luminescence, 60 min; inhibition, % at 10 µM;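 active = highest replicate inhibition of at least 50% and at least 75% of replicates reaching 50%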
CAL PDZ FP-1: inhibitors of human CAL PDZ peptide binding; purified CAL PDZ, TMR-peptide fluorescence polarization, 1 h; 300,000 tested, 0.92% active; Q9HD26; inhibition, % at 24.9 µM;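 active = mean inhibition of at least 30% with at least half of replicates also reaching 30%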
Dyrk1A ADPGlo: blocks rat Dyrk1A kinase activity | Q63470 | ADP-Glo luminescence, NFATc1 peptide | inhibition, % at 12.5 µM | 310,000 tested, 0.43% active | AID 504441; in the data active = inhibition above about 50%
dFosB act: mouse delta FosB homodimer activation | P13346 | purified delta FosB, TAMRA-CDK5 oligo fluorescence polarization; percent of positive-control signal above neutral wells | activation, % at 25 µM | 340,000 tested, 0.99% active | AID 493131;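 active = mean activation above about 17%, with every replicate also reaching it, limit read from the data, passing the limit was not always enough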
CAL PDZ FP-2: blocks peptide binding to human CAL PDZ domain; inhibition, % at 20 µM; 330,000 tested, 0.02% active; purified CAL PDZ, TMR-peptide fluorescence polarization, 1 h; Q9HD26; AID 504414;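 active = highest replicate inhibition of at least 40%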
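Material – purified CerCALP PDZ construct · Detection – FP readout, S and P plane fluorescence · Measure – percent inhibition from loss of millipolarization · Controls – unlabelled peptide for full inhibition, DMSO wells as neutral · Probe or stimulus – TMR-labelled reporter peptide T*-PRC34 bound in PDZ groove · Times – 1 h at RT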
A number is an active result; . = inactive; ? = inconclusive; / = no result given; ! = not confirmed by another sample.

SMILES	Rtt109 HAT inh	CDK5 inh	CAL PDZ FP-1	Dyrk1A ADPGlo	dFosB act	CAL PDZ FP-2
O=C(CCCCn1c(=O)[nH]c2ccccc2c1=O)NCCC1=CCCCC1	.	.	83.3	.	.	.
Cc1ccc(NCCN(C)C)c2c(=O)c3cc(O)ccc3sc12	.	.	.	.	42.6	.
Cc1cc(Oc2ccc(=O)n(C)n2)nc(SCc2ccccc2)n1	.	.	.	.	.	.
C=CCNc1cc(N2CCCC2)ccc1[N+](=O)[O-]	.	.	.	.	.	.
O=C(/C=C\c1ccc2c(c1)OCO2)CC1(O)C(=O)Nc2ccccc21 (stereo not given)	.	.	89	.	.	/
O=C(CCN1CCOCC1)Nc1ccc(Cl)cc1	.	.	.	.	.	.
O=C(CCC(=O)N1CCOCC1)c1ccc(F)cc1	.	.	32.9	.	.	.
O=C(CCC(=O)N1CCOc2ccccc21)NCCCN1CCN(Cc2ccccc2)CC1	.	.	.	.	.	.
Cc1ccccc1N(C(=O)c1csnn1)C(C(=O)NC1CCCC1)c1ccncc1 (stereo not given)	.	.	32.5	.	.	.
COc1cccc(/C=C2\SC(=S)N(CCC(=O)NCCc3ccc(O)cc3)C2=O)c1	.	.	80	.	.	.
O=C(Cn1c(O)c(/C=C2\C=Nc3ccccc32)sc1=O)Nc1ccc2c(c1)OCO2	.	.	.	.	36.4	.
C1CCC(C(CC2CCCCN2)C2CCCCC2)CC1 (stereo not given)	78!	.	.	.	.	.
CCOc1ccc(CC(=O)OCn2nnc3ccccc3c2=O)cc1	.	.	/	.	.	.
O=C(CCCc1nc(-c2ccc(Cl)cc2)no1)NC1CCCC1	.	.	73.7	.	.	.
COc1ccc(C(C(=O)NC2CCCC2)N(Cc2cccnc2)C(=O)c2snc(C(N)=O)c2N)cc1 (stereo not given)	.	.	.	.	.	.
COc1ccccc1/C=N/NC(=O)c1ccc2c(c1)OCO2	.	.	69.9	.	.	/
Cc1nc2nc(C)n(CCN3CCOCC3)c(=O)c2c(-c2cccc([N+](=O)[O-])c2)c1C(=O)CCCCCCCCCCN1CCC(c2ccccc2)(c2ccccc2)CC1	.	.	.	.	36.9	.
CCN(CC(=O)Nc1c(F)cccc1F)C(=O)/C=C/c1cn(Cc2ccccc2)nc1-c1cccnc1	.	.	.	.	.	.
Cc1ccc2oc(=O)c3cnn(CC(=O)NC4CCC(C)CC4)c3c2c1 (stereo not given)	.	.	.	.	.	.
COc1ccc(-c2cc(C(=O)c3c(N)n(C)c(=O)n(C)c3=O)c3ccccc3n2)cc1OC	.	.	.	.	.	.
COc1cccc(/C=C2\SC(=S)N(CCC(=O)Nc3ccc(O)cc3)C2=O)c1	.	.	.	.	?	.
CCc1ccc(-c2cc(C)no2)cc1S(=O)(=O)N1CCN(c2ccccc2)CC1	.	.	.	.	.	.
O=C(CSc1nnnn1-c1ccccc1)Nc1ncc(Cc2cccc(Cl)c2Cl)s1	.	.	.	.	77	.
CCOC(=O)C1CCN(c2ccc(-c3cccs3)nn2)CC1	.	.	93	.	.	/
COC(=O)c1ccc(N2C(=O)CC(SCC(=O)Nc3ccc(OC)cc3)C2=O)cc1 (stereo not given)	94.3	.	.	.	.	.
SMILES	Rtt109 HAT inh	CDK5 inh	CAL PDZ FP-1	Dyrk1A ADPGlo	dFosB act	CAL PDZ FP-2
CN(Cc1cn[nH]c1-c1ccc2c(c1)OCO2)C1CCOCC1	.	.	.	.	.	.
COc1ccc(CNc2nc(NCc3ccc(OC)c(OC)c3)n(C(=O)c3cccs3)n2)cc1OC	.	.	.	.	.	.
Cc1cc(C(=O)NNC(=O)Cc2ccc(Cl)c(Cl)c2)c(C)o1	.	.	.	.	.	.
C/C(=C\C(=O)O)C12CC3CC(CC(C3)C1)C2	.	.	30.9	.	.	/
O=C(Cn1c(O)c(/C=C2\C=Nc3ccccc32)sc1=O)N1CCOCC1	.	.	/	.	.	.
CN(NC1OC(=O)c2ccccc21)c1ccccc1[N+](=O)[O-] (stereo not given)	.	.	.	.	.	.
CCCS(=O)(=O)N1CCCC(C(=O)Oc2ccc(OC)cc2)C1 (stereo not given)	.	.	.	.	.	.
CN1CCN(C(=O)Cn2ncc3c([nH]c4ccccc43)c2=O)CC1	.	.	.	.	.	.
COc1ccc(C(=O)Nc2cc(OC)c(Cl)cc2OC)cc1	.	.	37.2	.	.	.
O=S(=O)(NCc1cccs1)c1ccccc1Cl	.	.	.	.	.	.
